The values below come from ChEMBL document CHEMBL4304782, “Antioxidant, Anti-inflammatory, and Neuroprotective Effects of Novel Vinyl Sulfonate Compounds as Nrf2 Activator” (ACS Med Chem Lett, 2019).

Series [1] has as its target T1, Nuclear factor erythroid 2-related factor 2 (Mus musculus) (UniProt Q60795).
T1 sequence (whole entry): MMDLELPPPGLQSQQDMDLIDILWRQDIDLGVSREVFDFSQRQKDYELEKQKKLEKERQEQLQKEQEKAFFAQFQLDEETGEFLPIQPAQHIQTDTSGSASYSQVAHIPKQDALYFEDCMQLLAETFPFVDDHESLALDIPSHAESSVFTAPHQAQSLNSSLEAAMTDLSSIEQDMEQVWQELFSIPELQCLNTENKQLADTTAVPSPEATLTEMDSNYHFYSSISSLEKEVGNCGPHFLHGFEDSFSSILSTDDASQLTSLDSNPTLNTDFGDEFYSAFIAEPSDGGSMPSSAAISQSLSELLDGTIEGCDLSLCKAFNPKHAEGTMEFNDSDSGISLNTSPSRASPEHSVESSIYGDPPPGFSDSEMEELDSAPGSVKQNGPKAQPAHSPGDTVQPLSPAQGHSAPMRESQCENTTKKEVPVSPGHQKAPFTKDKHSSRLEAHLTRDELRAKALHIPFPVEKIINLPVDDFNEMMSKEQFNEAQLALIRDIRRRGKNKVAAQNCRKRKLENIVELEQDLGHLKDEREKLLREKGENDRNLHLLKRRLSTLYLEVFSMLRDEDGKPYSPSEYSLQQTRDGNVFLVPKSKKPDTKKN
Kind of series: Activation of Nrf2 in mouse BV-2 cells assessed as upregulation of HO-1 mRNA expression at 1 to 10 uM incubated for 3 hrs by RT-qPCR analysis relative to control. It is filed as cell-based. A digest of the protocol:
(§1)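 BV-2 cells exposed to a range of concentrations for 3 h; HO-1, GCLM and GCLC mRNA quantified by RT-qPCR, normalized to β-actin; at least duplicate cultures, fold of untreated control ± SEM; paired t test.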

Series [2] deals with T1, Nuclear factor erythroid 2-related factor 2 (Mus musculus). Kind of series: Activation of Nrf2 in mouse BV-2 cells assessed as upregulation of GCLC mRNA expression at 1 to 10 uM incubated for 3 hrs by RT-qPCR analysis relative to control. It is filed as cell-based. In short, it runs like this: as §1
Series [3] shares this target. Kind of series: Activation of Nrf2 in mouse BV-2 cells assessed as increase in HO-1 level at 0.3 to 10 uM incubated for 12 hrs by Western blot analysis relative to control. It is filed as cell-based. A digest of the protocol: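 BV-2 cells treated for 12 h; HO-1, GCLM, GCLC protein by Western blot, normalized to β-actin; at least duplicate cultures, fold induction over untreated control ± SEM; paired t test.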

A short description of series [4]: Cytotoxicity against mouse BV2 cells assessed as cell viability at 3 uM incubated for 6 hrs by CCK-8 assay relative to control. Format: cell-based, BV-2. Conditions: read-out: Activity. A digest of the protocol: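 BV-2 cells exposed to compound for 6 h, then viability measured; percent survival reported.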
Series [5] deals with T1, Nuclear factor erythroid 2-related factor 2 (Mus musculus). Kind of series: Activation of Nrf2 in mouse BV-2 cells assessed as increase in total Nrf2 level by Western blot analysis. Format: cell-based. In short, it runs like this: (§2)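 BV-2 microglia treated 0.3–10 μM; Nrf2 measured by Western blot in nuclear extracts and whole-cell lysates; at least duplicate cultures, averaged, expressed as fold of untreated control ± SEM; paired t test.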

Series [6] has the same target. Kind of series: Activation of Nrf2 in mouse BV-2 cells assessed as increase in total Nrf2 level at 0.3 uM by Western blot analysis relative to control. It is filed as cell-based. In short, it runs like this:
as §2

The subject of series [7] is BV-2. Kind of series: Antiinflammatory activity in mouse BV2 cells assessed as reduction in LPS-induced IL-1beta expression at 3 to 10 uM incubated for 6 hrs followed by LPS stimulation for 12 hrs by RT-qPCR analysis. It is filed as functional, cell-based. A digest of the protocol:
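BV-2 cells pretreated with compound 6 h, then stimulated with 1 μg/mL LPS for 12 h; protein and mRNA levels quantified relative to LPS-stimulated control; mean ± SD (n = 3); paired t test.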

Series [8] deals with BV-2. Kind of series: Antiinflammatory activity in mouse BV2 cells assessed as reduction in LPS-induced TNF-alpha production incubated for 24 hrs by ELISA. Format: functional, cell-based. In short, it runs like this: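 BV-2 cells given compound together with 1 μg/mL LPS for 24 h; mediator levels expressed relative to LPS-stimulated control ± SEM; at least duplicate cultures; paired t test.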

In series [9] the target is T2, Nuclear factor erythroid 2-related factor 2 (Homo sapiens) (UniProt Q16236).
T2 sequence (whole entry): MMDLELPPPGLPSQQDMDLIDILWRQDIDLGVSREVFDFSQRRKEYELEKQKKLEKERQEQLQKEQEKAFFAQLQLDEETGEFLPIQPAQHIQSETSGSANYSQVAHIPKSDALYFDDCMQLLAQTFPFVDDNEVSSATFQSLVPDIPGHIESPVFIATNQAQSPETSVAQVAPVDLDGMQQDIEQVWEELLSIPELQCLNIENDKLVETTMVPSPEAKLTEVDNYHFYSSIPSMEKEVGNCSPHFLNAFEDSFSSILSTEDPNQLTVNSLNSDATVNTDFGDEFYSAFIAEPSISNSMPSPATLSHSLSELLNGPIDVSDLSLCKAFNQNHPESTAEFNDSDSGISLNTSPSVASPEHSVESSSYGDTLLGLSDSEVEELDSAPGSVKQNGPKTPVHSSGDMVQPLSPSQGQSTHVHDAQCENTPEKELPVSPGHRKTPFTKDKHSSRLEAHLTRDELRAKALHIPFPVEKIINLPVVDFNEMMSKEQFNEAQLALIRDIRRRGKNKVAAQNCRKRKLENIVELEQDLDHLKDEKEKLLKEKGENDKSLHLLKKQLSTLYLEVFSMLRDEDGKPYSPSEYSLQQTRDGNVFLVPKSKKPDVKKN
Nature of the series: Activation of Nrf2 in human SH-SY5Y cells assessed as increase in GCLM level incubated for 6 to 24 hrs by Western blot analysis. Format: cell-based. In short, it runs like this: (§3)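 SH-SY5Y neuroblastoma cells treated for 6 or 24 h, then harvested; NQO1, GCLM, GCLC protein by Western blot with β-actin loading control; at least duplicate cultures, averaged, fold of untreated control ± SEM; paired t test.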

The target in series [10] is T2, Nuclear factor erythroid 2-related factor 2 (Homo sapiens). Nature of the series: Activation of Nrf2 in human SH-SY5Y cells assessed as increase in GCLC level incubated for 6 to 24 hrs by Western blot analysis. Format: cell-based. In short, it runs like this:
as §3

Active and inactive are the calls of the source. The calls are words filed in the database; no cut-off is given here.

As for `COc1ccccc1OS(=O)(=O)/C=C/c1ccccc1Cl`, the fold change (FC) in series [1] came to 10.7; in [2], 2.3; in series [3] it was 10.3; in series [6], 3.3. For the same molecule, in [4], the viability at 6 h, 3 µM was 97.6%. The Activity entry (in [5]; with BV-2 [8]; in series [9]; in series [10]) was “Dose-dependent effect” throughout. The result with BV-2 [7] was Active.
